According to ChEMBL document CHEMBL4613263, “Optimization of Tetrahydroindazoles as Inhibitors of Human Dihydroorotate Dehydrogenase and Evaluation of Their Activity and In Vitro Metabolic Stability” (J Med Chem, 2020):
Values after ≈ are worked out from the molar mass of the structure shown. Active and inactive are the calls of the source. The calls are words filed in the database; no cut-off is given here.

What was measured:
[1] = Kinetic aqueous solubility of compound in Prima HT solution at pH 7.4 incubated for 4 hrs by UV-spectrophotometry; type: physicochemical; details: read-out: Kinetic_solubility
Summary of the method: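 20 mM DMSO stocks diluted 100× into Prima HT buffer at pH 7.4 and shaken 4 h at rt. Samples filtered through 0.22 µm, mixed 1:1 with isopropanol and scanned by UV from 190–400 nm against stock reference standards.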

[2] = target: T1, Dihydroorotate dehydrogenase (quinone), mitochondrial (Homo sapiens, UniProt Q02127); test: Inhibition of […] in human ARN8 cells assessed as decrease in Bcl2 protein expression at 20 nM incubated for 24 hrs in presence of pan-caspase inhibitor, Z-VAD-FMK by Western blot analysis; type: cell-based
[3] = target: T1, Dihydroorotate dehydrogenase (quinone), mitochondrial; test: Inhibition of DHOH in human ARN8 cells assessed as increase in caspase 3/7 activity at 20 nM incubated for 48 hrs in presence of pan-caspase inhibitor, Z-VAD-FMK by live cell imaging analysis; type: cell-based
Summary of the method: (§1)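 ARN8 cells seeded at 4×10^3 per well and left 24 h, then given 20 nM compound in medium containing 2 µM caspase-3/7 substrate and 0.3 µM YOYO-3 (0.2% DMSO). Where indicated, 100 µM uridine or 20 µM Z-VAD-FMK was added. Cells imaged every 2 h for 48.5 h in an IncuCyte. Positive-cell counts per mm² normalized to confluence %; mean ± SD of three technical replicates.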

[4] = target: T1, Dihydroorotate dehydrogenase (quinone), mitochondrial; test: Inhibition of recombinant human DHODH using dihydroorotic acid as substrate measured for 68 mins by DCIP based colorimetric assay
[5] = target: T1, Dihydroorotate dehydrogenase (quinone), mitochondrial; test: Inhibition of DHOH in human ARN8 cells assessed as increase in YOYO3 positive cells at 20 nM incubated for 48 hrs in presence of 100 uM […], uridine measured every 2 hrs by YOYO-3 staining based live cell imaging analysis; summary of the method: as §1
[6] = target: T1, Dihydroorotate dehydrogenase (quinone), mitochondrial; test: Inhibition of DHOH in human ARN8 cells assessed as increase in caspase 3/7 activity at 20 nM incubated for 48 hrs by live cell imaging analysis; type: cell-based; summary of the method: as §1
[7] = target: T1, Dihydroorotate dehydrogenase (quinone), mitochondrial; test: Inhibition of DHOH in human ARN8 cells assessed as increase in YOYO3 positive cells at 20 nM incubated for 48 hrs measured every 2 hrs by YOYO-3 staining based live cell imaging analysis; summary of the method: as §1
Homo sapiens = organism: Homo sapiens; test: Antiproliferative activity against human ARN8 cells assessed as reduction in cell viability at 0.005 to 10 uM incubated for 72 hrs in presence of 100 uM […], uridine by SRB assay; type: functional, cell-based
[8] = target: T1, Dihydroorotate dehydrogenase (quinone), mitochondrial; test: Inhibition of DHODH in human ARN8 cells assessed as induction of DNA damage by measuring increase in p53 phosphorylation at Ser15 at 20 nM incubated for 24 hrs by Western blot analysis; type: cell-based
Summary of the method: (§2)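 ARN8 cells seeded at 15×10^4 per well and left 24 h. Treated 24 h at 20 nM, or with etoposide at 20 µM for 1 h, with 100 µM uridine where indicated. Lysates made in LDS buffer and protein-normalized, then run on 4–15% gels and transferred to PVDF. Phospho-proteins blocked in BSA, others in milk; primary antibodies overnight at 4 °C, ECL detection. Loading judged by stain-free total protein.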

[9] = Metabolic stability in CD-1 mouse liver microsomes assessed as half life at 1 uM incubated for 60 mins by LC-MS/MS analysis; type: ADME, Microsome; details: CD-1, mouse, liver microsomes
Summary of the method: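 Compound at 1 µM with 1.0 mg/mL human or mouse liver microsomes in 50 mM potassium phosphate pH 7.4, preincubated 5 min at 37 °C. Started with 1 mM NADPH (or blank buffer). Quenched with cold acetonitrile containing glipizide at 0, 5, 15, 30, 60 min. Parent loss tracked by LC-MS/MS in MRM mode; t½ = 0.693/k from slope of peak-area ratio versus time.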

[10] = target: T1, Dihydroorotate dehydrogenase (quinone), mitochondrial; test: Inhibition of DHODH in human ARN8 cells assessed as induction of DNA damage by measuring increase in gammaH2AX level at 20 nM incubated for 24 hrs in presence of 100 uM […], uridine by Western blot analysis; type: cell-based; summary of the method: as §2
[11] = target: T1, Dihydroorotate dehydrogenase (quinone), mitochondrial; test: Inhibition of […] in human ARN8 cells assessed as decrease in Bcl2 protein expression at 20 nM incubated for 24 hrs by Western blot analysis; type: cell-based
[12] = target: T1, Dihydroorotate dehydrogenase (quinone), mitochondrial; test: Inhibition of DHODH in human ARN8 cells assessed as increase in p53 level at 20 nM incubated for 24 hrs in presence of 100 uM […], uridine by Western blot analysis; type: cell-based; summary of the method: as §2
[13] = target: T1, Dihydroorotate dehydrogenase (quinone), mitochondrial; test: Inhibition of […] in human ARN8 cells assessed as increase in Bax protein expression at 20 nM incubated for 24 hrs in presence of pan-caspase inhibitor, Z-VAD-FMK by Western blot analysis; type: cell-based

T1 sequence (Q02127 whole entry): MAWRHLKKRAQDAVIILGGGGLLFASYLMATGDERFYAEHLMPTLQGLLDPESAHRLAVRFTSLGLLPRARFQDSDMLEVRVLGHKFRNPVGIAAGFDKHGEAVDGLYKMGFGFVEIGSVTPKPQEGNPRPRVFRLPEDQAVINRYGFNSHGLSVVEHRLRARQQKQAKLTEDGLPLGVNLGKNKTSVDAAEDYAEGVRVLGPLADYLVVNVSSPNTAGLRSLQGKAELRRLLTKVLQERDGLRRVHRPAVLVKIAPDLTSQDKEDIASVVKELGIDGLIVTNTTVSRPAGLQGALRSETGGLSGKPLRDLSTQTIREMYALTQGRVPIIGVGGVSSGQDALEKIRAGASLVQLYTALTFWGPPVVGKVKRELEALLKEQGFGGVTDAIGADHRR

With `O=C(N[C@@H]1CCCc2c1cnn2-c1ccccc1F)c1ncn2c1CCCC2` the solubility kinetic at 4 h [1] was 74 µM (≈ 28.1 µg/mL), the inhibition [2] was “Active” and the inhibition [3] was “inactive”. The IC50 [4] was less than 5 nM, the inhibition [5] was “inactive” and the inhibition [6] was “Active”. For the same compound, the inhibition [7] was “Active”, the Activity (Homo sapiens) was “inactive” and the inhibition [8] was “Active”. The half-life at 1 µM [9] was 36 min, the inhibition [10] was “inactive” and the inhibition [11] was “Active”. For the same compound, the inhibition [12] was “inactive” and the inhibition [13] was “Active”.
